Source: paper PMC3861362 (Clinical Pharmacology : Advances and Applications, 2013)
Entries after “also recorded” stand apart in the source; their conditions may differ. Read-outs that look alike come from different tables or passages of the source.

Columns and labels:
bovine factor Xa = bovine factor Xa (Bos taurus, UniProt P00743); test: Plasma anti-Xa activity by chromogenic assay after apixaban dosing; type: in vivo
P-glycoprotein = details: cited from earlier work
[1] = cited from earlier work
[2] = type: in vivo, human (healthy Chinese subjects)
Procedure, shortened: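 Dosing was 10 mg once on day 1, then 10 mg twice daily for 6 d, ending with the morning dose on day 9. Subjects were confined to the facility throughout and monitored for adverse events, with physical examinations, vital signs, ECGs and clinical laboratory tests.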

CYP3A4 = details: minor contribution from other CYP enzymes; cited from earlier work
[3] = type: in vivo, human (healthy Chinese subjects); details: for CL renal: plasma and urine, CLR
[4] = test system: breast cancer resistance protein; details: cited from earlier work
[5] = multiple doses 10 mg twice daily, one of twelve subjects

Chain of bovine factor Xa (P00743 234-492 limits assumed): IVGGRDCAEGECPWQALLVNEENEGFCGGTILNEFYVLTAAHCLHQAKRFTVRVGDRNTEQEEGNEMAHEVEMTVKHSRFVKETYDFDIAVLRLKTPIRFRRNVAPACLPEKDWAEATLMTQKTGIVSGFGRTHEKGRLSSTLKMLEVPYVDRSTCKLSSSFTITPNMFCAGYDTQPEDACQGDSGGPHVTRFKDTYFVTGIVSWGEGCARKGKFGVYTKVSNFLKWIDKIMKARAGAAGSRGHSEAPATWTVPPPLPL
Chain of bovine factor Xa (P00743 41-180 partner limits assumed): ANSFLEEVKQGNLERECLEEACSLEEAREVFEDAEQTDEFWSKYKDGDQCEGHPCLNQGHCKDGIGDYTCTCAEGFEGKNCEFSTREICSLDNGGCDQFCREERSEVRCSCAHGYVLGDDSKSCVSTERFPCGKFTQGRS

## COc1ccc(-n2nc(C(N)=O)c3c2C(=O)N(c2ccc(N4CCCCC4=O)cc2)CC3)cc1 [apixaban]
Bovine factor Xa; day 9, at 3 hours (peak apixaban concentration), 10 mg twice daily, low-molecular-weight heparin units
  maximum anti-Xa activity, mean (SD): 5.57 (SD, 1.54) IU/mL
Bovine factor Xa; day 9, at 12 hours (trough apixaban concentration), 10 mg twice daily, low-molecular-weight heparin units
  minimum anti-Xa activity, mean (SD): 1.94 (SD, 0.54) IU/mL
Bovine factor Xa; single and multiple doses
  relationship between anti-Xa activity and plasma apixaban concentration: appears to be linear; also recorded: direct linear relationship
P-glycoprotein
  P-glycoprotein substrate: substrate
[1]; Japanese and non-Asian subjects, ref previous studies
  CLR: 0.49 to 1.07 L/h
[1]
  oral bioavailability: ~ 50%
  share of total clearance via the kidneys: 27%
[1]; healthy Western subjects
  mean elimination t½: approximately 12 hours
[1]; oral administration
  share of dose undergoing oxidative metabolism: ~ 25%
  time to Cmax after oral administration: ~ 3 hours
[1]; white and Japanese subjects
  time to Cmax: 2 to 4 h
[2]; 10 mg twice daily
  severity of adverse events after multiple-dose administration: mild
[2]; healthy Chinese subjects, 10 mg single and twice-daily doses
  overall safety and tolerability: safe and well tolerated
[2]; [5]
  subjects with elevated alanine aminotransferase (ALT): 8%
  subjects with microscopic hematuria: 8%
  subjects with positive fecal blood: 8%
[2]; single-dose apixaban 10 mg
  adverse events after single dose: No adverse events
[2]; whole study
  changes in vital signs, physical examinations, or ECGs: No clinically significant changes
[2]; whole study, 10 mg single and twice-daily doses, n=12
  deaths, serious adverse events, discontinuations, bleeding-related adverse events: no bleeding-related adverse events reported; also recorded: no deaths, other serious adverse events, adverse events leading to discontinuation, or clinically significant bleeding-related adverse events
CYP3A4
  enzyme mediating oxidative metabolism: primarily mediated via CYP3A4
[3]; human, oral, 10 mg, Mean (SD), multiple doses 10 mg twice daily, day 9, n=12
  CL renal: 20 mL/min
[3]; human, po, 10 mg, Mean (SD), single 10 mg oral dose, day 1, n=12
  CL renal: 19.5 mL/min
[3]; human, plasma, oral, 10 mg, Tmax, Median (min, max), multiple doses 10 mg twice daily, day 9, n=12
  Tmax: 3.5 h
[3]; human, plasma, oral, 10 mg, t½, Mean (SD), multiple doses 10 mg twice daily, day 9, n=12
  half-life: 10.8 h
[3]; human, plasma, po, 10 mg
  AUC(0-inf): 2310 ng·h/mL
  AUC(0-t): 2270 ng·h/mL
  Cmax: 234 ng/mL
[3]; multiple doses 10 mg twice daily
  time at which steady-state conditions were achieved: by the third day of multiple-dose administration
[3]; single 10 mg oral dose, day 1, n=12
  t½, Mean (SD): 11.4 (3.6) hours
[4]
  breast cancer resistance protein substrate: substrate
